The source made the active and inactive calls. No cut-off for these calls is given here.
How the values were obtained:
[1] = molecular target: C-X-C chemokine receptor type 4 (Homo sapiens) (UniProt P61073); assay: Antagonist activity at human CXCR4 expressed in HEK293 cells assessed as inhibition of SDF1-induced increase in intracellular calcium level treated 15 mins before agonist challenge measured after 1 hr by FLIPR assay; assay type: functional, cell-based
[2] = molecular target: C-X-C chemokine receptor type 4 (Homo sapiens) (UniProt P61073); assay: Agonist activity at human CXCR4 expressed in HEK293 cells assessed as effect intracellular calcium level after 1 hr by FLIPR assay; assay type: functional, cell-based
[3] = test system: Human immunodeficiency virus 1; assay: Antiviral activity against HIV1 Bal infected in human HOS cells after 72 hrs by luminescence assay; assay type: functional, organism-based; conditions: Human immunodeficiency virus 1, Bal
Procedure, shortened: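 R5-tropic virus infection of HOS cells (hCXCR4/hCCR5/hCD4, LTR-luciferase reporter). Cells were plated in DMEM with 2% FCS overnight, pre-incubated with compound for 1 h, then given virus pre-mixed with compound. Incubation was 72 h at 37°C. Read-out was luciferase luminescence. IC50 from a four-parameter logistic fit.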

Cytochrome P450 1A2 = molecular target: T1, Cytochrome P450 1A2 (Homo sapiens, UniProt P05177); assay: Inhibition of CYP1A2 up to 30 uM; assay type: ADME
T1 sequence (P05177 whole entry): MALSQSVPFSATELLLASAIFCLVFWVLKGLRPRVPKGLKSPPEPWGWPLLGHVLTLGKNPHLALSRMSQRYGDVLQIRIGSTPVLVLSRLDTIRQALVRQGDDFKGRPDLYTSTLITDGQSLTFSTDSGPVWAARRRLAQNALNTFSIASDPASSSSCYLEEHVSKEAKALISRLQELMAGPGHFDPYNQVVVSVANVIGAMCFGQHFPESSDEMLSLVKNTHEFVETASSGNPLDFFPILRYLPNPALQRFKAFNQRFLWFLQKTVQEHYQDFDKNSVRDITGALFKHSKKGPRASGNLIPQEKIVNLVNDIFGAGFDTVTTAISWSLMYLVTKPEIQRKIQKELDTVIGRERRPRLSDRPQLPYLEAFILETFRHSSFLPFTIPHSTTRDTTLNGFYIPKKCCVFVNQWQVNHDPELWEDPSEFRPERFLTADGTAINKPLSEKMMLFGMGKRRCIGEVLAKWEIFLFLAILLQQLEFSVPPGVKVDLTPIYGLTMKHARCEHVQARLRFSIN

[4] = test system: Human immunodeficiency virus 1; assay: Antiviral activity against HIV1 isolate 05-121787 assessed as inhibition of viral replication after 7 days by scintillation counting; assay type: functional, organism-based; conditions: Human immunodeficiency virus 1, isolate 05-121787, 168 h
[5] = test system: Human immunodeficiency virus 1; assay: Antiviral activity against HIV1 isolate 05-121781 assessed as inhibition of viral replication after 7 days by scintillation counting; assay type: functional, organism-based; conditions: Human immunodeficiency virus 1, isolate 05-121781, 168 h
[6] = test system: Human immunodeficiency virus 1; assay: Antiviral activity against HIV1 isolate 05-121794 assessed as inhibition of viral replication after 7 days by scintillation counting; assay type: functional, organism-based; conditions: Human immunodeficiency virus 1, isolate 05-121794, 168 h
[7] = test system: Human immunodeficiency virus 1; assay: Antiviral activity against HIV1 isolate 05-121801 assessed as inhibition of viral replication after 7 days by scintillation counting; assay type: functional, organism-based; conditions: Human immunodeficiency virus 1, isolate 05-121801, 168 h
[8] = test system: Human immunodeficiency virus 1; assay: Antiviral activity against HIV1 3B infected in human HOS cells after 72 hrs by luminescence assay in presence of 45 mg/ml human serum albumin; assay type: functional, organism-based; conditions: Human immunodeficiency virus 1, 3B
Procedure, shortened: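 HOS LTR-luciferase viral assay (1 h compound pre-incubation, virus plus compound, 72 h, 37°C, luminescence) run with human serum albumin (45 mg/ml) with or without α-acid glycoprotein (1 mg/ml). Protein-free IC50 served as baseline for fold shift.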

[9] = test system: Human immunodeficiency virus 1; assay: Antiviral activity against HIV1 isolate 05-121774 assessed as inhibition of viral replication after 7 days by scintillation counting; assay type: functional, organism-based; conditions: Human immunodeficiency virus 1, isolate 05-121774, 168 h
[10] = test system: Human immunodeficiency virus 1; assay: Antiviral activity against HIV1 isolate 05-121795 assessed as inhibition of viral replication after 7 days by scintillation counting; assay type: functional, organism-based; conditions: Human immunodeficiency virus 1, isolate 05-121795, 168 h
[11] = Half life in rat at 3 mg/kg, po administered as single dose by liquid chromatography-mass spectroscopy; assay type: ADME, organism-based; set-up: dose 3 mg/kg, route oral; conditions: in vivo
[12] = molecular target: Voltage-gated inwardly rectifying potassium channel KCNH2 (Homo sapiens, UniProt Q12809); assay: Inhibition of human ERG up to 10 uM
[13] = test system: Human immunodeficiency virus 1; assay: Antiviral activity against HIV1 isolate 05-121777 assessed as inhibition of viral replication after 7 days by scintillation counting; assay type: functional, organism-based; conditions: Human immunodeficiency virus 1, isolate 05-121777, 168 h
[14] = test system: Human immunodeficiency virus 1; assay: Antiviral activity against HIV1 isolate 05-121789 assessed as inhibition of viral replication after 7 days by scintillation counting; assay type: functional, organism-based; conditions: Human immunodeficiency virus 1, isolate 05-121789, 168 h
[15] = Volume of distribution at steady state in dog at 1 mg/kg, iv administered as single dose after 24 hrs by liquid chromatography-mass spectroscopy; assay type: ADME, organism-based, Canis lupus familiaris; set-up: dose 1 mg/kg, route intravenous; conditions: in vivo, read-out: Vdss
[16] = test system: Human immunodeficiency virus 1; assay: Antiviral activity against HIV1 JRCSF assessed as inhibition of viral replication by cell-based assay; assay type: functional; conditions: JRCSF ISOLATE
[17] = test system: Human immunodeficiency virus 1; assay: Antiviral activity against HIV1 isolate 05-121778 assessed as inhibition of viral replication after 7 days by scintillation counting; assay type: functional, organism-based; conditions: Human immunodeficiency virus 1, isolate 05-121778, 168 h
[18] = test system: Human immunodeficiency virus 1; assay: Antiviral activity against HIV1 isolate 05-121780 assessed as inhibition of viral replication after 7 days by scintillation counting; assay type: functional, organism-based; conditions: Human immunodeficiency virus 1, isolate 05-121780, 168 h
[19] = Clearance in dog at 1 mg/kg, iv administered as single dose after 24 hrs by liquid chromatography-mass spectroscopy; assay type: ADME, organism-based, Canis lupus familiaris; set-up: dose 1 mg/kg, route intravenous; conditions: in vivo
Procedure, shortened: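 Single intravenous dose of 1 mg/kg. Plasma was sampled at serial times over 24 h and measured by LC-MS/MS. Clearance was derived by pharmacokinetic analysis.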

[20] = Half life in monkey at 3 mg/kg, po administered as single dose by liquid chromatography-mass spectroscopy; assay type: ADME, organism-based, Macaca mulatta; set-up: dose 3 mg/kg, route oral; conditions: rhesus monkey, in vivo
Procedure, shortened: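 Single oral dose of 3 mg/kg. Plasma was sampled at serial times over 24 h and measured by LC-MS/MS. Half-life was derived by pharmacokinetic analysis.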

[21] = Volume of distribution at steady state in mouse at 1 mg/kg, iv administered as single dose after 24 hrs by liquid chromatography-mass spectroscopy; assay type: ADME, organism-based; set-up: dose 1 mg/kg, route intravenous; conditions: in vivo, read-out: Vdss
Cytochrome P450 3A4 = Cytochrome P450 3A4 (Homo sapiens, UniProt P08684); assay: Inhibition of CYP3A4 up to 30 uM; assay type: ADME
[22] = test system: Human immunodeficiency virus 1; assay: Antiviral activity against HIV1 isolate 05-121802 assessed as inhibition of viral replication after 7 days by scintillation counting; assay type: functional, organism-based; conditions: Human immunodeficiency virus 1, isolate 05-121802, 168 h
[23] = test system: Human immunodeficiency virus 1; assay: Antiviral activity against HIV1 isolate 05-121773 assessed as inhibition of viral replication after 7 days by scintillation counting; assay type: functional, organism-based; conditions: Human immunodeficiency virus 1, isolate 05-121773, 168 h

C-X-C chemokine receptor type 4 (Homo sapiens), sequence (P61073 whole entry): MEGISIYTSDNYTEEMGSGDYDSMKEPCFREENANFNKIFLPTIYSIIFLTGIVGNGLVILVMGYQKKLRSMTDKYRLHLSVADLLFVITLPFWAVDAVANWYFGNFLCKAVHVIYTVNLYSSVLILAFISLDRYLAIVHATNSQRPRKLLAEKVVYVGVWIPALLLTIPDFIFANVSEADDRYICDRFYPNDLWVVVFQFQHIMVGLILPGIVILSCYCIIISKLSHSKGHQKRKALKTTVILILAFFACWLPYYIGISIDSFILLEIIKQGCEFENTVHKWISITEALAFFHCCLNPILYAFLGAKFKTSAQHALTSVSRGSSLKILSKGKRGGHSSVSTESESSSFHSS
Cytochrome P450 3A4, sequence (P08684 whole entry): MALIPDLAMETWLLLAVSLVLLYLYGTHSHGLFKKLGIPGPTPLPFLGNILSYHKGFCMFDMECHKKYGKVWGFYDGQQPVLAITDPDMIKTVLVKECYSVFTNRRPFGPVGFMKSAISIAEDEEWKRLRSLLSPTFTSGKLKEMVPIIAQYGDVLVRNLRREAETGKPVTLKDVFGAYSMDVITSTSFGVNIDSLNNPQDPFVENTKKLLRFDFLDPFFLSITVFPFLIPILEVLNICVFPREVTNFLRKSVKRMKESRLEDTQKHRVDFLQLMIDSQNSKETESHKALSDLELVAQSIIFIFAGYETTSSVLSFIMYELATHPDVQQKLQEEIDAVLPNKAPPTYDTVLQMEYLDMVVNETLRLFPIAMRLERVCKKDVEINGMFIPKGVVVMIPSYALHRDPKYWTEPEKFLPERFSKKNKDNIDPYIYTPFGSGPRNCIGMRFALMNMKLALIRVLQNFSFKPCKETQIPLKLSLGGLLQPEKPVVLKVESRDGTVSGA
Voltage-gated inwardly rectifying potassium channel KCNH2, sequence (Q12809 whole entry): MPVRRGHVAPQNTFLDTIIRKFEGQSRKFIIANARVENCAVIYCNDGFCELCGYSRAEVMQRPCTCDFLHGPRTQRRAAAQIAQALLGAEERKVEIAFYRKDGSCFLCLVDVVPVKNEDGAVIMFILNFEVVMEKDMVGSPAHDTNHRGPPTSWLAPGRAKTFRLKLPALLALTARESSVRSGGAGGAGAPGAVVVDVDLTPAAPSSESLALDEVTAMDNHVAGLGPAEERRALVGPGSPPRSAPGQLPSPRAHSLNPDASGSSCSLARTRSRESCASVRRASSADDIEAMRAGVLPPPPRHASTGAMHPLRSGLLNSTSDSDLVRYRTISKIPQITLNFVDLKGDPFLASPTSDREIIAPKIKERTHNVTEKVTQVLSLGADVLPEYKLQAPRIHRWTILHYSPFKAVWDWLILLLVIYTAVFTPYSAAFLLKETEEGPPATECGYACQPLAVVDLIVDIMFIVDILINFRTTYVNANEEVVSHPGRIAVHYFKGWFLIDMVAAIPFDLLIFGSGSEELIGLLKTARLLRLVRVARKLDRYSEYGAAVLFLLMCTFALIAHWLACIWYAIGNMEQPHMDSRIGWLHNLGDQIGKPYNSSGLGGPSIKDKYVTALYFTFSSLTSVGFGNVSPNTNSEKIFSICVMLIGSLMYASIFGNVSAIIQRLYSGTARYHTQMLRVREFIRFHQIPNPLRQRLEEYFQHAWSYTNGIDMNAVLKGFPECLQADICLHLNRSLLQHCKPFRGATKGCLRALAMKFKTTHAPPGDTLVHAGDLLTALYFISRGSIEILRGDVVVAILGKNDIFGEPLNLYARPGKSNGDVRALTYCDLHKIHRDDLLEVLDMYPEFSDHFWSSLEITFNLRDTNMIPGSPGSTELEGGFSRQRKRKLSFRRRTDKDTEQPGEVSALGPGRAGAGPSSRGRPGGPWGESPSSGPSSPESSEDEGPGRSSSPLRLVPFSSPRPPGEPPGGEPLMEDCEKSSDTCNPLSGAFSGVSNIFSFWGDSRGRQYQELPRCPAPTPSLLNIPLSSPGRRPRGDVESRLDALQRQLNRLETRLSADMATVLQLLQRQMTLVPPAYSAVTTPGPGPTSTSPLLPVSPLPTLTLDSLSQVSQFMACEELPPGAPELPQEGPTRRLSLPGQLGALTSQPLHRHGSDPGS

Activity [1]: Dose-dependent effect | Activity [2]: inactive | IC50 [3]: > 2500 nM | inhibition (INH) (Cytochrome P450 1A2): Not Active | IC50 [4]: 1 nM | IC50 [5]: 1 nM | IC50 [6]: 1 nM | IC50 [7]: 1 nM | IC50 [8]: 2.01 nM | IC50 [9]: 1 nM | IC50 [10]: 1 nM | half-life [11]: 8.6 h | IC50 [13]: 1 nM | IC50 [14]: 1 nM | Vd [15]: 5.3 L/kg | IC50 [17]: 1 nM | IC50 [18]: 1 nM | clearance [19]: 5.5 mL/min/kg | half-life [20]: > 12 h | Vd [21]: 4.2 L/kg | inhibition (INH) (Cytochrome P450 3A4): Not Active | IC50 [22]: 1 nM | IC50 [23]: 1 nM
SMILES: CN1CCN(c2cccc3nc(CN(C)[C@H]4CCCc5cccnc54)c(CO)n23)CC1
inhibition (INH) [12]: Not Active | inhibition [16]: inactive
